Data taken from ChEMBL document CHEMBL1795269, “Novel (E)-5-styryl-2,2'-bithiophene derivatives as ligands for β-amyloid plaques” (Eur J Med Chem, 2011).
Activity calls are given as the source filed them. The calls are words filed in the database; no cut-off is given here.

Experiments:
[1] = Displacement of [125I]-TZDM from amyloid beta 1 to 42 after 2 hrs by gamma counting
Method in brief: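 Aβ1-42 aggregated at 0.25 mg/mL in pH 7.4 buffer (10 mM sodium phosphate, 1 mM EDTA), 37 °C for 42 h with shaking. Fibrils (28 nM final) mixed with [125I]TZDM and inhibitor (10^-5 to 10^-10 M in EtOH) in PBS (0.2 M, pH 7.4). Incubated 2 h at 37 °C; nonspecific binding taken with 100 nM TZDM. Bound and free separated by vacuum filtration through glass fibre filters, washed with cold PBS containing 10% ethanol, then counted; Ki reported.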

[2] = species on record: Mus musculus; assay: Binding affinity to amyloid beta in APP/PS1 transgenic C57 mouse brain at 1 uM after 10 mins by fluorescence assay; type: tissue-based
Method in brief: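 Paraffin-embedded brain sections (10 μm) from APP/PS1 C57 transgenic mouse, deparaffinized through xylene and graded ethanol, then PBS (0.2 M, pH 7.4) 30 min. Sections incubated 10 min with compound (1 μM in 20% ethanol), washed with 50% ethanol and PBS. Confocal fluorescence read at excitation 405 nm, 505 nm long-pass. Plaques confirmed with thioflavin-S (1 μM) on adjacent sections.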

SMILES	Ki [1]	inhibition [1]	Activity [2]
CC(C)(C)c1ccc(/C=C/c2ccc(-c3cccs3)s2)cc1	0.73 nM	Dose-dependent effect	Active
C(=C\c1ccc(-c2cccs2)s1)/c1ccccc1	4.78 nM	Dose-dependent effect	
COc1ccc(/C=C/c2ccc(-c3ccc(Br)s3)s2)cc1	0.72 nM	Dose-dependent effect	
Fc1ccc(/C=C/c2ccc(-c3ccc(I)s3)s2)cc1	0.55 nM	Dose-dependent effect	
Clc1ccc(/C=C/c2ccc(-c3ccc(Br)s3)s2)cc1	1.02 nM	Dose-dependent effect	
CC(C)(C)c1ccc(/C=C/c2ccc(-c3ccc(Br)s3)s2)cc1	0.95 nM	Dose-dependent effect	
O=[N+]([O-])c1ccc(/C=C/c2ccc(-c3ccc(Br)s3)s2)cc1	0.1 nM	Dose-dependent effect	Active
Brc1ccc(/C=C/c2ccc(-c3ccc(I)s3)s2)cc1	0.19 nM	Dose-dependent effect	
O=[N+]([O-])c1ccc(/C=C/c2ccc(-c3cccs3)s2)cc1	0.56 nM	Dose-dependent effect	
Cc1ccc(/C=C/c2ccc(-c3ccc(Br)s3)s2)cc1	0.45 nM	Dose-dependent effect	
Ic1ccc(/C=C/c2ccc(-c3ccc(I)s3)s2)cc1	0.63 nM	Dose-dependent effect	
Brc1ccc(/C=C/c2ccc(-c3cccs3)s2)cc1	0.99 nM	Dose-dependent effect	
Oc1ccc(/C=C/c2ccc(-c3ccc(Br)s3)s2)cc1	3.6 nM	Dose-dependent effect	
Brc1ccc(-c2ccc(/C=C/c3ccccc3)s2)s1	1.32 nM	Dose-dependent effect	
Nc1ccc(/C=C/c2ccc(-c3cccs3)s2)cc1	41 nM	Dose-dependent effect	
Brc1ccc(-c2ccc(/C=C/c3ccc(I)cc3)s2)s1	0.51 nM	Dose-dependent effect	
